Measurements from ChEMBL document CHEMBL3784976 (J Med Chem, 2016).
In brackets after ≈: the same amount, converted by molar mass. Activity calls are given as the source filed them. The calls are words filed in the database; no cut-off is given here.

Key:
[1] = molecular target: Alpha-1A adrenergic receptor (Homo sapiens) (UniProt P35348); assay: Displacement of [3H]prazosin from human recombinant adrenergic alpha1A expressed in CHO cells assessed as remaining radioligand binding at 10 uM after 60 mins by scintillation counting method relative to control; type: cell-based
[2] = molecular target: Transient receptor potential cation channel subfamily M member 8 (Rattus norvegicus) (UniProt Q8R455); assay: Antagonist activity at rat TRPM8 assessed as inhibition of icilin-induced Ca2+ influx up to 10 uM preincubated for 2.5 mins followed by icilin addition measured for 1 min by luminescence assay
[3] = Cmax in rat at 30 mg/kg, po; type: ADME, organism-based; parameters: dose 30 mg/kg, route oral; conditions: in vivo
Summary of the method: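 Rat oral PK at 30 mg/kg (10 mg/kg for one analogue) in 1% Tween 80/2% HPMC/97% water with methanesulfonic acid, pH 2.2.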

[4] = molecular target: T1, Transient receptor potential cation channel subfamily A member 1 (Homo sapiens, UniProt O75762); assay: Agonist activity at human TRPA1 expressed in tetracycline-inducible T-REx expression system transfected CHO cells by 45Ca2+ uptake assay; type: cell-based
T1 sequence (O75762 whole entry): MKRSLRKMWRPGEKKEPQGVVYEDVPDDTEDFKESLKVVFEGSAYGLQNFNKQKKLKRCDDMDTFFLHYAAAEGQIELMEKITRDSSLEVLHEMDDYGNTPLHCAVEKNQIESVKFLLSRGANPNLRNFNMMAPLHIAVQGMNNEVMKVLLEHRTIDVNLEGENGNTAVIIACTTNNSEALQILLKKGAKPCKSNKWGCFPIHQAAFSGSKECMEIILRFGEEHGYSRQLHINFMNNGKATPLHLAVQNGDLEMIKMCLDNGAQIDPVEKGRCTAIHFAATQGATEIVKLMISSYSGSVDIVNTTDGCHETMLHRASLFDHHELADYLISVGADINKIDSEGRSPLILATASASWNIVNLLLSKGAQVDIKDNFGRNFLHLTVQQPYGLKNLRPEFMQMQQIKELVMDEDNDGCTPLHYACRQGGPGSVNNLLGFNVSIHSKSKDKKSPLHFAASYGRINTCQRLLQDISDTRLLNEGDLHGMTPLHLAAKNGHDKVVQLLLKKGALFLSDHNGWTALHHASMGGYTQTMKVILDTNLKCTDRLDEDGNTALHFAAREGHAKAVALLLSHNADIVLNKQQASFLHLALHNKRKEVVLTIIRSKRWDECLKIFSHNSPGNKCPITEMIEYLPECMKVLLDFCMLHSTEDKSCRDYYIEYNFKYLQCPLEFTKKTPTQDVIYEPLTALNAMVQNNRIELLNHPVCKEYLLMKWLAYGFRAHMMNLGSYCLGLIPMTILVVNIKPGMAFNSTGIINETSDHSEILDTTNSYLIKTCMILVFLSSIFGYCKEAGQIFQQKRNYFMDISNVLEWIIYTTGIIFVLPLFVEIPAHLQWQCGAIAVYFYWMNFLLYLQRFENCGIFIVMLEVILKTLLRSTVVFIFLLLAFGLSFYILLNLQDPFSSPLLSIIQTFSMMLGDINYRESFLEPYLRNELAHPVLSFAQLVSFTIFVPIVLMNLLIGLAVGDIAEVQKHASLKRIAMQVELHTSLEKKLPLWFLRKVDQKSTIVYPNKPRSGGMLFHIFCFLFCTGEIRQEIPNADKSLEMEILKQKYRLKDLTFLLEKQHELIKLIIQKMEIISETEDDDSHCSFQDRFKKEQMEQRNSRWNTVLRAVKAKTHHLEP

[5] = molecular target: T1, Transient receptor potential cation channel subfamily A member 1; assay: Antagonist activity at human TRPA1 expressed in tetracycline-inducible T-REx expression system transfected CHO cells assessed as inhibition of AITC-induced 45Ca2+ uptake preincubated for 1 min followed by AITC addition measured after 12 mins; type: cell-based
[6] = Oral bioavailability in rat at 30 mg/kg; type: ADME, organism-based; conditions: in vivo
Summary of the method: (§1)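 Rats dosed orally at 30 mg/kg, or 10 mg/kg for one analogue, in 1% Tween 80/2% HPMC/97% water with methanesulfonic acid, pH 2.2.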

Rattus norvegicus [7] = organism: Rattus norvegicus; assay: Displacement of [3H]nitrendipine from L-type calcium channel dihydropyridine binding site in rat cerebral cortex assessed as remaining radioligand binding at 10 uM after 90 mins by scintillation counting method relative to control; type: tissue-based
[8] = Apparent permeability from apical to basolateral side in MDCK cells expressing control vector after 120 mins by LC-MS/MS analysis; type: ADME, cell-based, Canis lupus familiaris; conditions: dog
[9] = molecular target: Cannabinoid receptor 1 (Homo sapiens) (UniProt P21554); assay: Displacement of [3H]CP-55940 from human recombinant CB1 receptor expressed in CHO cells assessed as remaining radioligand binding at 10 uM after 120 mins by scintillation counting method relative to control; type: cell-based
Sequence of Cannabinoid receptor 1 (Homo sapiens) (P21554 whole entry): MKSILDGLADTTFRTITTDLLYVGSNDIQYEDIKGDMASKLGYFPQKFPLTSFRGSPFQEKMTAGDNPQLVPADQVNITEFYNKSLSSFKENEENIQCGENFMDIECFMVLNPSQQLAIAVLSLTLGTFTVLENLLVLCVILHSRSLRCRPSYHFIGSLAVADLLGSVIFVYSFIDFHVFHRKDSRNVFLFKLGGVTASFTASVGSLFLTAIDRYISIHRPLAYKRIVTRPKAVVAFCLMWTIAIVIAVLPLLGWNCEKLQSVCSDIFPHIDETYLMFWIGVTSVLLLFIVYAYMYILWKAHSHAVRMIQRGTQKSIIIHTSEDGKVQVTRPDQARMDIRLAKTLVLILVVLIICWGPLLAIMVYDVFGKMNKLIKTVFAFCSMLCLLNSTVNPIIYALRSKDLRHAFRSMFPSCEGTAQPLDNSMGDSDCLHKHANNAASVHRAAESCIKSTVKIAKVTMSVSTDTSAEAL

Cytochrome P450 2D6 = Cytochrome P450 2D6 (Homo sapiens, UniProt P10635); assay: Inhibition of CYP2D6 in human liver microsomes using dextromethorphan as substrate by LC-MS/MS analysis in presence of NADPH; type: ADME
Sequence of Cytochrome P450 2D6 (P10635 whole entry): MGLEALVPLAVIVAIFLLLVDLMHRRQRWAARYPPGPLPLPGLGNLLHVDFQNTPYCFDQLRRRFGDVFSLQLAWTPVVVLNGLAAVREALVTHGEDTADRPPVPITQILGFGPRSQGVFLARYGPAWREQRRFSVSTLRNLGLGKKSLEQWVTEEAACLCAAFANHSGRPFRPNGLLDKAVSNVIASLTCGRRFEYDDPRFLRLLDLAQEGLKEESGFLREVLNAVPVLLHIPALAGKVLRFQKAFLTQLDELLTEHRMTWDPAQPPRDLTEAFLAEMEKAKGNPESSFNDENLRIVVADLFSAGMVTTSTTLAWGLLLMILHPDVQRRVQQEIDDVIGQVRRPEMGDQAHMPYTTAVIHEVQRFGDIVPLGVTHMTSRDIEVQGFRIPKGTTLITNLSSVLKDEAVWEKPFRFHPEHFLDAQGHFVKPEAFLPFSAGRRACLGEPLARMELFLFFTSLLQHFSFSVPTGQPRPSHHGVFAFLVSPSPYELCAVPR

[10] = molecular target: Sodium-dependent noradrenaline transporter (Homo sapiens) (UniProt P23975); assay: Displacement of [3H]nisoxetine from human recombinant norepinephrine transporter expressed in CHO cells assessed as remaining radioligand binding at 10 uM after 120 mins by scintillation counting method relative to control; type: cell-based
Sequence of Sodium-dependent noradrenaline transporter (Homo sapiens) (P23975 whole entry): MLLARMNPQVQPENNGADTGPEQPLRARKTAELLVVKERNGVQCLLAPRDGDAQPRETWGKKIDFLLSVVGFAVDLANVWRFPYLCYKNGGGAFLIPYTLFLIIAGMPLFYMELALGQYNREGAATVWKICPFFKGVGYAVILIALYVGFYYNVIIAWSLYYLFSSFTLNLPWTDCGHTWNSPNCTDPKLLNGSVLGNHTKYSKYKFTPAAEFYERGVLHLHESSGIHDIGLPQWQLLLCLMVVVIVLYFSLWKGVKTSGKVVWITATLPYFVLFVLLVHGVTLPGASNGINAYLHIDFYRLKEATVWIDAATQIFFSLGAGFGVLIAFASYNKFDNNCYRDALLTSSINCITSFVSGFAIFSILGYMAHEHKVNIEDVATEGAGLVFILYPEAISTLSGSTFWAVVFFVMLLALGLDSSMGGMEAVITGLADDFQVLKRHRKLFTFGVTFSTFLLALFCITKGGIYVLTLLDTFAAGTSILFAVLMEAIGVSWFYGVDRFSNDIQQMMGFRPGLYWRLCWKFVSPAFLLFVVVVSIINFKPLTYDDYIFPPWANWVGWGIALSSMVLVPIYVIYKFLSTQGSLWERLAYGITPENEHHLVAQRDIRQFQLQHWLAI

[11] = Solubility of compound in pH 7.4 phosphate buffered saline; type: physicochemical
Rattus norvegicus [12] = assay: In vivo inhibition of TRPA1 in Harlan Sprague-Dawley rat model of AITC-induced flinching assessed as unbound plasma concentration based IC90; type: functional
Summary of the method: (§2)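 Rats were given vehicle (2% HPMC/1% Tween-80) or compound orally at 1, 3, 10 or 30 mg/kg. After 1 h, 0.1% AITC was injected into one left ventral hind paw, and nocifensive flinching was recorded over the first minute. Unbound plasma concentration was measured at 1 h, n = 8 per dose. In vivo IC50/IC90 came from the exposure–response relationship across individual animals.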

[13] = molecular target: Histamine H3 receptor (Homo sapiens) (UniProt Q9Y5N1); assay: Displacement of [3H]Na-Me-histamine from human recombinant histamine H3 receptor expressed in CHO cells assessed as remaining radioligand binding at 10 uM after 60 mins by scintillation counting method relative to control; type: cell-based
Plasma = assay: Unbound plasma concentration in Harlan Sprague-Dawley rat model of AITC-induced flinching at 30 mg/kg, po at 1 hr; type: ADME, organism-based; conditions: in vivo; summary of the method: as §2
[14] = Tmax in rat at 30 mg/kg, po; type: ADME, organism-based; conditions: in vivo; summary of the method: as §1
[15] = molecular target: 5-hydroxytryptamine receptor 2B (Homo sapiens) (UniProt P41595); assay: Displacement of [3H]mesulergine from human recombinant 5HT2B receptor expressed in CHO cells assessed as remaining radioligand binding at 10 uM after 60 mins by scintillation counting method relative to control; type: cell-based
Sequence of 5-hydroxytryptamine receptor 2B (Homo sapiens) (P41595 whole entry): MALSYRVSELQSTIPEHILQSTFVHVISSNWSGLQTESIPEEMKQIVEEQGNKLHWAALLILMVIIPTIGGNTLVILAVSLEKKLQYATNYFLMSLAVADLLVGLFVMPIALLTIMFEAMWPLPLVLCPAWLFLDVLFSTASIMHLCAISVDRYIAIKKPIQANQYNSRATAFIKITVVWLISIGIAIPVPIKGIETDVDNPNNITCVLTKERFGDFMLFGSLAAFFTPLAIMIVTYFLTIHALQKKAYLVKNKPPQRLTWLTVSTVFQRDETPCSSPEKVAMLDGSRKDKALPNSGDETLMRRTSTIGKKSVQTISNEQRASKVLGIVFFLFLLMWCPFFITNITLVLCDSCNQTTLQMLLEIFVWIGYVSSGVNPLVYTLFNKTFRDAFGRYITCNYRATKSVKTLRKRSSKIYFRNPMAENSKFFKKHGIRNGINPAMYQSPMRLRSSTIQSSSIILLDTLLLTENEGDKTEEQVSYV

[16] = molecular target: Muscarinic acetylcholine receptor M1 (Homo sapiens) (UniProt P11229); assay: Displacement of [3H]pirenzepine from human recombinant muscarinic M1 receptor expressed in CHO cells assessed as remaining radioligand binding at 10 uM after 60 mins by scintillation counting method relative to control; type: cell-based
Sequence of Muscarinic acetylcholine receptor M1 (Homo sapiens) (P11229 whole entry): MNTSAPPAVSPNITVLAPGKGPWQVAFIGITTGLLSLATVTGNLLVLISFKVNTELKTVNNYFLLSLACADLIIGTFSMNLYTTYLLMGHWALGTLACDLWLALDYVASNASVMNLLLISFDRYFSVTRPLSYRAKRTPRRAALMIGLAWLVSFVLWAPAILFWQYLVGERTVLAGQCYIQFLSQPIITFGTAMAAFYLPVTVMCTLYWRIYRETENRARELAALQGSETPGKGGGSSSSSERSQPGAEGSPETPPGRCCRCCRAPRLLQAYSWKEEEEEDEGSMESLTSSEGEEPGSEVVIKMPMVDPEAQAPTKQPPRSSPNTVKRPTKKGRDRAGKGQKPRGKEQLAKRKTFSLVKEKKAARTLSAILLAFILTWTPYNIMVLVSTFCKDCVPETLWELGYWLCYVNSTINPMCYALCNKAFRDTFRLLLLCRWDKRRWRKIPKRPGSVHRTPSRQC

Rattus norvegicus [17] = assay: Binding affinity to TRPA1 in Harlan Sprague-Dawley rat model of AITC-induced flinching at 30 mg/kg, po in presence of AITC; type: functional, organism-based
[18] = molecular target: T1, Transient receptor potential cation channel subfamily A member 1; assay: Antagonist activity at human TRPA1 expressed in tetracycline-inducible T-REx expression system transfected CHO cells assessed as inhibition of AITC-induced Ca2+ influx preincubated for 2 mins followed by AITC addition measured for 2 mins by Fluo-4 dye based FLIPR assay; type: cell-based
[19] = molecular target: Histamine H1 receptor (Homo sapiens) (UniProt P35367); assay: Displacement of [3H]pyrilamine from human recombinant histamine H1 receptor expressed in HEK293 cells assessed as remaining radioligand binding at 10 uM after 60 mins by scintillation counting method relative to control; type: cell-based
Sequence of Histamine H1 receptor (Homo sapiens) (P35367 whole entry): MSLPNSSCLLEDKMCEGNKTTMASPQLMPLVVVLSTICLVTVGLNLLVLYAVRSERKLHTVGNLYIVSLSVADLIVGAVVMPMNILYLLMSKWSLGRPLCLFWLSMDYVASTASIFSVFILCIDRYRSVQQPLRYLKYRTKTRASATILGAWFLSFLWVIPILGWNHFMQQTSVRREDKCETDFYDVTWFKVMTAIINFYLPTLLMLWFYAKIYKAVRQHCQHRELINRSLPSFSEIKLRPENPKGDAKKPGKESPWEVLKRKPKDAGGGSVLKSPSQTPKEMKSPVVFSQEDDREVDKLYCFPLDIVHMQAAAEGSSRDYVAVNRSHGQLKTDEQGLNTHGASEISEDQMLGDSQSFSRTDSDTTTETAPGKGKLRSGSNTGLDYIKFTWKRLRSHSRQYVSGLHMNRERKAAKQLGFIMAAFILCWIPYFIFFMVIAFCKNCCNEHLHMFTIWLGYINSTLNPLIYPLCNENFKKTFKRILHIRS

[20] = molecular target: Muscarinic acetylcholine receptor M4 (Homo sapiens) (UniProt P08173); assay: Displacement of [3H]4-DAMP from human recombinant muscarinic M4 receptor expressed in CHO cells assessed as remaining radioligand binding at 10 uM after 60 mins by scintillation counting method relative to control; type: cell-based
Rattus norvegicus [21] = assay: Antinociceptive activity in po dosed Harlan Sprague-Dawley rat assessed as inhibition of AITC-induced paw flinches pretreated for 1 hr followed by AITC injection measured for 1 min post injection; type: functional, organism-based
Summary of the method: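 Rats were dosed orally with vehicle (2% HPMC/1% Tween-80) or antagonist at 1, 3, 10 or 30 mg/kg. After 1 h, 0.1% AITC was injected into the left ventral hind paw. Flinching was recorded over the first minute post-injection. Unbound plasma concentrations were measured at 1 h (n = 8 per dose).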

[22] = Apparent intrinsic clearance in human liver microsomes; type: ADME; conditions: read-out: CLH(app)
[23] = Fraction unbound in rat plasma; type: ADME, cell-free
[24] = molecular target: D(3) dopamine receptor (Homo sapiens) (UniProt P35462); assay: Displacement of [3H]methyl-spiperone from human recombinant dopamine D3 receptor expressed in CHO cells assessed as remaining radioligand binding at 10 uM after 60 mins by scintillation counting method relative to control; type: cell-based
Sequence of D(3) dopamine receptor (Homo sapiens) (P35462 whole entry): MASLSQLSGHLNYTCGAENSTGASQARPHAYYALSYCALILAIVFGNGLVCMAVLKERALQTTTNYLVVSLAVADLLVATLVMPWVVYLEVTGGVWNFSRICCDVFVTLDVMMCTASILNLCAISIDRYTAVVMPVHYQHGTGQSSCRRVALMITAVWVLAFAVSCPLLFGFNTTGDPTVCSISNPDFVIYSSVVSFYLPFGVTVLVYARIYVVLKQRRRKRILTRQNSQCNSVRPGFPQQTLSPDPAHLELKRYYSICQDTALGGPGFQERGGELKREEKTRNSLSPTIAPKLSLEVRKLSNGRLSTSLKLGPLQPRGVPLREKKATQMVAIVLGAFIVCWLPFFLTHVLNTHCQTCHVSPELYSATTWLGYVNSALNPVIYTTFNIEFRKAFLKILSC

[25] = molecular target: 5-hydroxytryptamine receptor 1B (Rattus norvegicus) (UniProt P28564); assay: Displacement of [125I]CYP from 5HT1B receptor in rat cerebral cortex assessed as remaining radioligand binding at 10 uM after 120 mins by scintillation counting method relative to control; type: tissue-based
[26] = molecular target: 5-hydroxytryptamine receptor 2A (Homo sapiens) (UniProt P28223); assay: Displacement of [3H]ketanserin from human recombinant 5HT2A receptor expressed in HEK293 cells assessed as remaining radioligand binding at 10 uM after 60 mins by scintillation counting method relative to control; type: cell-based
Sequence of 5-hydroxytryptamine receptor 2A (Homo sapiens) (P28223 whole entry): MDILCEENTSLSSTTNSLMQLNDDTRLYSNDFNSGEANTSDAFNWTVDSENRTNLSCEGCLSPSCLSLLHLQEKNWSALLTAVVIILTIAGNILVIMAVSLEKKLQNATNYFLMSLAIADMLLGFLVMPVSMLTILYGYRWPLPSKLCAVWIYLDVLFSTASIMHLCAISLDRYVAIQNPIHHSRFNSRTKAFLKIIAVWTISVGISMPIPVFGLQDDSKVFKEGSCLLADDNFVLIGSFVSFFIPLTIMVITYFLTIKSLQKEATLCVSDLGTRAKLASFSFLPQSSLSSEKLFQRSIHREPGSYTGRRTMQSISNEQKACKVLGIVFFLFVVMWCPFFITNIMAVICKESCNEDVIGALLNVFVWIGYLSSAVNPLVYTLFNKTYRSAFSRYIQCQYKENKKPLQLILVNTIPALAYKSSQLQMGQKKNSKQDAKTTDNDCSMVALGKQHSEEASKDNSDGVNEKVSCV

Cn1cnc2ncn(Cc3nc(CCc4ccc(Cl)cc4)no3)c(=O)c21
Activity [1]: > 77% | inhibition [2]: inactive | Cmax [3]: 7.5 µM | EC50 [4]: > 40000 nM | IC50 [5]: 131 nM | bioavailability [6]: 60% | Activity (Rattus norvegicus [7]): > 77% | Papp A→B at 2 h [8]: 44.5 ×10⁻⁶ cm/s | Activity [9]: > 77% | IC50 (Cytochrome P450 2D6): > 27000 nM | Activity [10]: > 77% | solubility [11]: 226 µM (≈ 83.8 µg/mL) | IC90 (Rattus norvegicus [12]): 1700 nM | Activity [13]: > 77% | Cp(f) (Plasma): 2.2 µM | Tmax [14]: 48 min | Activity [15]: > 77% | Activity [16]: > 77% | Activity (Rattus norvegicus [17]): Active | IC50 [18]: 20 nM | Activity [19]: > 77% | Activity [20]: > 77% | inhibition (Rattus norvegicus [21]): Dose-dependent effect | microsomal CLint [22]: < 14 µL/min/mg | fraction unbound [23]: 0.289 | Activity [24]: > 77% | Activity [25]: > 77% | Activity [26]: > 77%
